This is an account of results in PubChem BioAssay.

The nature of test [1]: Her2 expression decrease, cell viability multiplex – SKBR3 breast tumor cells, AlphaScreen, ATP viability, primary screen (AID 461;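 active means Her2 level under about 52% in both replicate screens, with viability over 70% of control, limit read from the data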;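 on Her2 level: lower value means less Her2 protein in the cells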;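 on viability: percent of carrier control wells set as 100% viability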). Particulars: SKBR3 Her2 protein level, 18-24 h, measured here: SKBR3 viability, ATP luminescence, at 10 µM. On the technique in general: Bead proximity is the source of the signal in Alpha formats.
In test [2] the target is Receptor tyrosine-protein kinase erbB-2 (Homo sapiens) (UniProt P04626). The description is as above. As to conditions: 18-24 h, at 10 µM, stronger effect = lower value.
Chain of Receptor tyrosine-protein kinase erbB-2 (Homo sapiens) (P04626 whole entry, looked up): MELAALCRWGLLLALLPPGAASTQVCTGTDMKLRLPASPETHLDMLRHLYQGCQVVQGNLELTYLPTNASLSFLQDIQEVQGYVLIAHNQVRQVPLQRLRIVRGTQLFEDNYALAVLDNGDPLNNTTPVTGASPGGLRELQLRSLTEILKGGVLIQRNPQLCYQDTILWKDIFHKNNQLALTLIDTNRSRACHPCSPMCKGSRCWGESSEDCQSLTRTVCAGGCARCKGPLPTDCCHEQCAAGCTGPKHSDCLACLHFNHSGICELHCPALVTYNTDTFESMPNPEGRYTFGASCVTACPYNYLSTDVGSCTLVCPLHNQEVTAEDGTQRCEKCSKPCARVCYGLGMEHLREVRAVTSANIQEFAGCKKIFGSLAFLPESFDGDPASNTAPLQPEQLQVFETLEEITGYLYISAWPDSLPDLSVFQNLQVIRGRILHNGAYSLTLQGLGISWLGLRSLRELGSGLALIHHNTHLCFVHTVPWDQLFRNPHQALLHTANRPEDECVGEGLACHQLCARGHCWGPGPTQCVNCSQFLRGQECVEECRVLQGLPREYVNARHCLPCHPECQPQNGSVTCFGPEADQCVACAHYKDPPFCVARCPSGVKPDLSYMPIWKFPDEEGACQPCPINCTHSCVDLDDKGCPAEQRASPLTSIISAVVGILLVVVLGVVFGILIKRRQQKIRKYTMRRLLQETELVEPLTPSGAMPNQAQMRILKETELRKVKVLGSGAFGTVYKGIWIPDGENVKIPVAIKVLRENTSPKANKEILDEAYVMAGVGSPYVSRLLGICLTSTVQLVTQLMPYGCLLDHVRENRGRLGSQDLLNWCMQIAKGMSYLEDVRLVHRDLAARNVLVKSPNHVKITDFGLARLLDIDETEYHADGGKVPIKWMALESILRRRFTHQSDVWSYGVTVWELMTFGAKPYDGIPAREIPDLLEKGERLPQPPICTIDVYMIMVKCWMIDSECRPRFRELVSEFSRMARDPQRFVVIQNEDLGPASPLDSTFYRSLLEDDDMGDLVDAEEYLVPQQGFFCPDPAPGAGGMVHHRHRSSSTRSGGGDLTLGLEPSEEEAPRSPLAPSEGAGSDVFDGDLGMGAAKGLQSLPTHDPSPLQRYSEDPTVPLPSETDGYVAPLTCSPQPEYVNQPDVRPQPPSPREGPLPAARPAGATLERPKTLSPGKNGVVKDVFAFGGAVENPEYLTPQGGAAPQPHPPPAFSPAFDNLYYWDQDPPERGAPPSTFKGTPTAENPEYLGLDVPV
A short description of test [3]: reduced viability of SK-BR-3 breast cancer cells – cell-based, 24 h, human, pilot screen (AID 572;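 active means viability at or below 10% of carrier control in both of two separate runs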;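 further: compound exposure lasted between 18 and 24 h rather than exactly 24 h; 100% = carrier-treated control wells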). As to conditions: SK-BR-3 viability, CellTiter-Glo luminescence, at 10 µM, stronger effect = lower value. (In general: Cellular ATP, detected with luciferase, serves as a proxy for viable cell number.)
A short description of test [4]: HUVEC growth inhibition – cell-based, human, primary screen (AID 575;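 active means viability at or below 30% in both replicate assays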;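 further: 100% = median of untreated cell wells with 0.1% DMSO on each plate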). As to conditions: HUVEC proliferation, CellTiter-Glo luminescence, 72 h; at 10 µM; stronger effect = lower value. Summed up:
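system = HUVEC primary cells | amount = 1250 cells/well | buffer or medium = supplemented EBM, 2% fetal bovine serum | dosing = single-point 10 µM, DMSO 0.1% final | times = 72 h compound incubation | detection = CTG luminescence | read-out = % viability relative to median vehicle-well signal on each plate | control set = vehicle and MePR control wells | format = collagen-coated 384-well format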

A short description of test [5]: H69AR cell proliferation blockers – human, duplicate replicates, primary screen (AID 580;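 active means viability at or under a set limit in both replicates, limit being median viability minus 3 SD, cut at about 48% in these data, passing the limit was not always enough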;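 further: 100% = mean luminescence of untreated wells and 0% = no signal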). As to conditions: H69AR lung tumor cells viability, ATP luminescence, 72 h; at 10 µM; stronger effect = lower value.
Test [6] can be described thus: MRP1 drug-resistance reversers in H69AR cells – cell-based, doxorubicin co-treatment, pilot screen (AID 601). Particulars: CellTiter-Glo, 72 h, at 10 µM; for differential viability (reversal): stronger effect = higher value.
A short description of test [7]: yeast transport mutant growth inhibition pilot in 384-well plates, post-Golgi transport modulator project (AID 636; in the data active means inhibition above about 31%). Particulars: absorbance 615 nm, about 18 h, stronger effect = higher value.
The nature of test [8]: growth suppression of yeast trafficking mutant, preliminary HTS, modulators of trafficking downstream of Golgi apparatus project, 1536-format plate, OD 615 nm (AID 637; in the data active means inhibition above about 30%). As to conditions: yeast transport mutant growth, absorbance 615 nm, 18 h; stronger effect = higher value.
Where [9] appears, read: H69AR cells + 2 uM doxorubicin, measured here: viability with 2 uM doxorubicin, stronger effect = lower value.
Where [10] appears, read: H69AR cells, compound alone cytotoxicity.

Calls of active or inactive are those of the source.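 How the source made its calls, unless noted: active means viability loss from added drug above about 55%, and viability with drug at most 40%, in both replicates (limit read from the data, passing the limit was not always enough); inconclusive means both conditions met in only one replicate; inactive means neither replicate meets both conditions.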

The viability is a read-out of living cells in per cent, often relative to untreated cells. As a reminder, the inhibition is the relative decrease from the control value, in per cent. In the case of `C/C(=C(\C#N)C(=O)NCCCN1CCOCC1)N(C)C`, the viability in test [1] is 96.5%; in test [3], 96.5% (inactive); in test [4] it was 95.2% (inactive); in test [5], 102% (inactive); in test [6] (setting [9]), 93.1%; in test [6] (setting [10]), 102%. Moreover, the Her2 level in test [2] was 106% (inactive). Moreover, the differential viability (reversal) in test [6] (H69AR cells + 2 uM doxorubicin) was 8.58% (inactive). For the same molecule, the inhibition in test [7] was -1.58% (inactive); in test [8], 5.57% (inactive).
For `Cc1ccc(S(=O)(=O)N2CCC(C(=O)N[C@@H](Cc3ccccc3)C(=O)O)CC2)cc1`, the viability is 104% in test [1]; 104% (inactive) in test [3]; 108% (inactive) in test [4]; 86.9% (inactive) in test [5]; 77.1% in test [6] (setting [9]); 86.9% in test [6] (setting [10]). In addition, the Her2 level in test [2] was 174% (inactive). In test [6] (H69AR cells + 2 uM doxorubicin), the differential viability (reversal) is 9.85% (inactive). The results for the inhibition in test [7] and in test [8] were -4.27% (inactive) and -6.13% (inactive), respectively.
Turning to `C/C(N)=C(/C#N)C(=O)COC(=O)c1cc(C)n(-c2ccc(F)cc2)c1C`, the viability is 91% in test [1]; 91% (inactive) in test [3]; 49.4% (inactive) in test [4]; 98.1% (inactive) in test [5]; 98.2% in test [6] (setting [9]); 98.1% in test [6] (setting [10]). The Her2 level in test [2] is 97.5% (inactive). Also, the differential viability (reversal) in test [6] (H69AR cells + 2 uM doxorubicin) is -0.13% (inactive). Moreover, the inhibition in test [7] is -4.53% (inactive); in test [8], -1.45% (inactive).
Take `CCOP(=O)(c1ccc(N(C)C)cc1)C(O)c1ccccc1OC` (stereo not given): the viability in test [1] is 86%; in test [3] it was 86% (inactive); in test [4] it was 115% (inactive); in test [5], 98.7% (inactive); in test [6] (setting [9]), 95.1%; in test [6] (setting [10]), 98.7%. Further, the Her2 level in test [2] is 98.5% (inactive). The differential viability (reversal) in test [6] (H69AR cells + 2 uM doxorubicin) is 3.56% (inactive). Also, the inhibition was -1.07% (inactive) in test [7] and -3.65% (inactive) in test [8].
For the molecule `Cc1ccsc1C1C2=C(CCCC2=O)Nc2ncnn21` (stereo not given), the viability in test [1] is 86%; in test [3], 86% (inactive); in test [4] it was 98% (inactive); in test [5], 92.6% (inactive); in test [6] (setting [9]) it was 99.7%; in test [6] (setting [10]), 92.6%. Moreover, in test [2], the Her2 level is 100% (inactive). For the same molecule, in test [6] (H69AR cells + 2 uM doxorubicin), the differential viability (reversal) was -7.12% (inactive). In addition, the values for the inhibition in test [7] and in test [8] were -1.32% (inactive) and -1.31% (inactive), respectively.
As for `CCCCN(c1ccccc1)S(=O)(=O)c1ccc2c(c1)CCN2C(=O)CCC(=O)O`, the viability in test [1] was 116%; in test [3], 116% (inactive); in test [4] it was 93.8% (inactive); in test [5] it was 91.9% (inactive); in test [6] (setting [9]), 90%; in test [6] (setting [10]), 91.9%. The Her2 level in test [2] is 100% (inactive). Further, the differential viability (reversal) in test [6] (H69AR cells + 2 uM doxorubicin) was 1.98% (inactive). Moreover, the inhibition in test [7] is -1.58% (inactive); in test [8] it was -6.73% (inactive).
Consider `COc1cc(-c2nnc(SCC(=O)c3cc(C)n(CC4CCCO4)c3C)o2)cc(OC)c1OC` (stereo not given), for which the viability in test [1] is 104%; in test [3] it was 104% (inactive); in test [4] it was 76.4% (inactive); in test [5] it was 77.5% (inactive); in test [6] (setting [9]), 79.5%; in test [6] (setting [10]) it was 77.5%. For the same molecule, the Her2 level in test [2] is 66.5% (inactive). Moreover, the differential viability (reversal) in test [6] (H69AR cells + 2 uM doxorubicin) is -2% (inactive). Moreover, the inhibition in test [7] is -5.95% (inactive); in test [8] it was -4.83% (inactive).
On to `CCCCCOC(=O)C1=C(C)N(C)C(=O)NC1c1cc(Br)c(O)c(OC)c1` (stereo not given), for which the viability is 114% in test [1]; 114% (inactive) in test [3]; 72.7% (inactive) in test [4]; 83.2% (inactive) in test [5]; 86.5% in test [6] (setting [9]); 83.2% in test [6] (setting [10]). Also, in test [2], the Her2 level is 106% (inactive). For the same molecule, the differential viability (reversal) in test [6] (H69AR cells + 2 uM doxorubicin) was -3.32% (inactive). The inhibition was -7.14% (inactive) in test [7] and -7.62% (inactive) in test [8].
`CCCOc1ccc(OCCSc2ncccn2)cc1`: the viability in test [1] was 97%; in test [3], 97% (inactive); in test [4] it was 99.6% (inactive); in test [5] it was 102% (inactive); in test [6] (setting [9]), 83.1%; in test [6] (setting [10]), 102%. Besides, the Her2 level in test [2] was 91% (inactive). Moreover, in test [6] (H69AR cells + 2 uM doxorubicin), the differential viability (reversal) was 18.8% (inactive). Further, the inhibition in test [7] is -6.67% (inactive); in test [8] it was -0.79% (inactive).
For the molecule `COc1ccc2nc3oc(C(=O)NC4CCN(Cc5ccccc5)CC4)cc3cc2c1`, the viability was 76.5% in test [1]; 76.5% (inactive) in test [3]; 57.5% (inactive) in test [4]; 82.6% (inactive) in test [5]; 80.9% in test [6] (setting [9]); 82.6% in test [6] (setting [10]). Further, in test [2], the Her2 level is 89.5% (inactive). Further, the differential viability (reversal) in test [6] (H69AR cells + 2 uM doxorubicin) is 1.69% (inactive). Also, the inhibition in test [7] is -2.76% (inactive); in test [8], -14.8% (inactive).
For the molecule `COc1ccc(CCNC(=O)C2=COCCO2)cc1`, the viability in test [1] was 126%; in test [3], 126% (inactive); in test [4], 109% (inactive); in test [5] it was 108% (inactive); in test [6] (setting [9]), 104%; in test [6] (setting [10]), 108%. Further, the Her2 level in test [2] was 94% (inactive). The differential viability (reversal) in test [6] (H69AR cells + 2 uM doxorubicin) is 4.46% (inactive). Further, the figures for the inhibition in test [7] and in test [8] were -6.58% (inactive) and -5.08% (inactive), respectively.
On to `N#C/C(C(=O)N1CCOCC1)=C1/SC(Cc2ccccc2)C(=O)N1c1ccccc1` (stereo not given), for which the viability was 92% in test [1]; 92% (inactive) in test [3]; 99.4% (inactive) in test [4]; 98.4% (inactive) in test [5]; 102% in test [6] (setting [9]); 98.4% in test [6] (setting [10]). Besides, the Her2 level in test [2] was 90.5% (inactive). Moreover, the differential viability (reversal) in test [6] (H69AR cells + 2 uM doxorubicin) was -3.21% (inactive). For the same molecule, the inhibition in test [7] is -3.55% (inactive); in test [8], -4.91% (inactive).
In the case of `O=C(NCc1ccco1)c1csc(Nc2ccccc2Cl)n1`, the viability in test [1] is 70.5%; in test [3] it was 70.5% (inactive); in test [4] it was 60.5% (inactive); in test [5], 78.2% (inactive); in test [6] (setting [9]), 79.4%; in test [6] (setting [10]), 78.2%. The Her2 level in test [2] was 97.5% (inactive). The differential viability (reversal) in test [6] (H69AR cells + 2 uM doxorubicin) is -1.24% (inactive). Also, the inhibition in test [7] was -8.24% (inactive); in test [8] it was -5.25% (inactive).
On to `Cc1nc2c(C(=O)O)cnn2c(C)c1Cc1ccccc1F`, for which the viability in test [1] was 97.5%; in test [3], 97.5% (inactive); in test [4], 70.6% (inactive); in test [5], 87.4% (inactive); in test [6] (setting [9]) it was 84.8%; in test [6] (setting [10]), 87.4%. Also, in test [2], the Her2 level is 141% (inactive). In addition, the differential viability (reversal) in test [6] (H69AR cells + 2 uM doxorubicin) was 2.52% (inactive). In addition, the inhibition in test [7] is 1.84% (inactive); in test [8], -8.33% (inactive).
Regarding `COc1ccc(CN(C(=O)CNC(=O)c2ccco2)C(C(=O)NC2CCCC2)c2ccco2)cc1` (stereo not given), the viability in test [1] was 91%; in test [3], 91% (inactive); in test [4] it was 103% (inactive); in test [5], 95.4% (inactive); in test [6] (setting [9]) it was 87.8%; in test [6] (setting [10]), 95.4%. For the same molecule, the Her2 level in test [2] was 106% (inactive). The differential viability (reversal) in test [6] (H69AR cells + 2 uM doxorubicin) was 7.6% (inactive). The inhibition was -0.39% (inactive) in test [7] and -5.48% (inactive) in test [8].
Turning to `CCOC(=O)Cn1nnnc1C(C(C)C)N(Cc1cc2c(C)cc(C)cc2[nH]c1=O)C1CCCC1` (stereo not given), the viability in test [1] was 98%; in test [3] it was 98% (inactive); in test [4] it was 58.6% (inactive); in test [5], 88.5% (inactive); in test [6] (setting [9]) it was 89.9%; in test [6] (setting [10]), 88.5%. For the same molecule, the Her2 level in test [2] is 102% (inactive). Also, in test [6] (H69AR cells + 2 uM doxorubicin), the differential viability (reversal) is -1.4% (inactive). In addition, the inhibition is -5.41% (inactive) in test [7] and 16.6% (inactive) in test [8].
